Square brackets hold non-standard residues; d marks the D form. Peptide text beside a SMILES is read from it. hPhe = N[C@@H](CCc1ccccc1)C(=O)O; Nle = CCCC[C@H](N)C(=O)O; Dap = NC[C@H](N)C(=O)O

In assay [1] the target is Melanocyte-stimulating hormone receptor (Mus musculus) (UniProt Q01727). The assay is described as follows: Agonist activity at mouse MC1R expressed in HEK293 cells at 100 uM incubated for 2 hrs by AlphaScreen cAMP assay relative to NDP-MSH. The class given is functional, cell-based. An outline of the steps: (§1)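 HEK293 cells stably expressing mouse MC1R, about 90% confluent, were detached with Versene and suspended at 10,000 cells/μL in stimulation buffer (HBSS, 0.5 mM IBMX, 5 mM HEPES, 0.1% BSA, pH 7.4) with anti-cAMP acceptor beads. Compound was added for 2 h at room temperature in the dark, then donor beads/biotinylated cAMP in lysis buffer for 2 h, followed by AlphaScreen read. Doses went up to 100 μM in duplicate wells, ≥3 experiments. EC50 came from nonlinear regression, with efficacy as a percent of NDP-MSH.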

Assay [2] addresses Melanocyte-stimulating hormone receptor (Mus musculus, UniProt Q01727). The assay is described as follows: Agonist activity at mouse MC1R expressed in HEK293 cells incubated for 2 hrs by AlphaScreen cAMP assay. The class given is functional, cell-based. An outline of the steps: as §1
A general note: Bead proximity is the source of the signal in Alpha formats.

The target in a further assay is Melanocortin receptor 4 (Mus musculus, UniProt P56450). The experiment in a line: Antagonist activity at mouse MC4R expressed in HEK293 cells assessed as reduction in NDP-MSH-induced response incubated for 2 hrs by AlphaScreen cAMP assay based Schild analysis. It counts as functional, cell-based. As to conditions: read-out: pA2 (converted).
The target of assay [3] is Melanocortin receptor 4 (Mus musculus) (UniProt P56450). The assay is described as follows: Agonist activity at mouse MC4R expressed in HEK293 cells at 100 uM incubated for 2 hrs by AlphaScreen cAMP assay relative to untreated control. It counts as functional, cell-based.
The target in assay [4] is Melanocortin receptor 5 (Mus musculus) (UniProt P41149). The assay is described as follows: Inverse agonist activity at mouse MC5R expressed in HEK293 cells at 100 uM incubated for 2 hrs by AlphaScreen cAMP assay. It counts as functional, cell-based. Put shortly:
(§2)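 In the mouse MC5R HEK293 stable line, cells in IBMX-containing stimulation buffer with anti-cAMP acceptor beads were exposed to compound at up to 100 μM for 2 h at room temperature in the dark. Donor beads/biotinylated cAMP were then added for 2 h before AlphaScreen reading. Signal was normalized to basal response to give a percent difference from basal. Duplicate wells, ≥3 independent experiments.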

In the next assay the target is Melanocortin receptor 3 (Mus musculus, UniProt P33033). The experiment in a line: Antagonist activity at mouse MC3R expressed in HEK293 cells assessed as reduction in NDP-MSH-induced response incubated for 2 hrs by AlphaScreen cAMP assay based Schild analysis. It counts as functional, cell-based. As to conditions: read-out: pA2 (converted).
Assay [5] concerns the target Melanocortin receptor 3 (Mus musculus) (UniProt P33033). The assay is described as follows: Agonist activity at mouse MC3R expressed in HEK293 cells at 100 uM incubated for 2 hrs by AlphaScreen cAMP assay relative to untreated control. It counts as functional, cell-based.
The species named for a further assay is Mus musculus. The assay is described as follows: Selectivity index, ratio of pA2 for antagonist activity at mouse MC3R expressed in HEK293 cells to pA2 for antagonist activity at mouse MC4R expressed in HEK293 cells. It counts as cell-based.
Another assay addresses Melanocortin receptor 5 (Mus musculus, UniProt P41149). The experiment in a line: Inverse agonist activity at mouse MC5R expressed in HEK293 cells incubated for 2 hrs by AlphaScreen cAMP assay. It counts as functional, cell-based. Put shortly:
as §2

For assay [6], the target named is Melanocyte-stimulating hormone receptor (Mus musculus) (UniProt Q01727). The assay is described as follows: Agonist activity at mouse MC1R expressed in HEK293 cells incubated for 2 hrs by AlphaScreen cAMP assay relative to NDP-MSH. It counts as functional, cell-based. An outline of the steps: as §1

Sequence of Melanocortin receptor 5 (Mus musculus) (P41149 whole entry): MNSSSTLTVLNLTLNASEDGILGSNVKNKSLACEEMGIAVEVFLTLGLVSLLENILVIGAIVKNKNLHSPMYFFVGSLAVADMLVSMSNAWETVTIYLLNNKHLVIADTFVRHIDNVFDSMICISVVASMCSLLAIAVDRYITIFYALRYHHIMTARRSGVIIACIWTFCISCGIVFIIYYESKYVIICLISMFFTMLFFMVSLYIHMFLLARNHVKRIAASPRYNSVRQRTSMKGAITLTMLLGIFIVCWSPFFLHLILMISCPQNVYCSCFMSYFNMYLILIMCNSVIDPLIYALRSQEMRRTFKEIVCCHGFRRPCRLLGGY
Sequence of Melanocortin receptor 5 (P41149 whole entry): as above
Sequence of Melanocortin receptor 3 (Mus musculus) (P33033 whole entry): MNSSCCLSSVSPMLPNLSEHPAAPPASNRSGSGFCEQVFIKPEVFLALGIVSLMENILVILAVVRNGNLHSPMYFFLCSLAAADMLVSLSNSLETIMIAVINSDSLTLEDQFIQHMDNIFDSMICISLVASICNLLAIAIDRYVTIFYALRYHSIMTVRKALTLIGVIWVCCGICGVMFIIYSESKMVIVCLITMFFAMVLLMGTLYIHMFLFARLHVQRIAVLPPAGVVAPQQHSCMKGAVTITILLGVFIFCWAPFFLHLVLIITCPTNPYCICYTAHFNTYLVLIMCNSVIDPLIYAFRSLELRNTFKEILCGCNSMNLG
Sequence of Melanocortin receptor 3 (P33033 whole entry): as above
Sequence of Melanocyte-stimulating hormone receptor (Mus musculus) (Q01727 whole entry, looked up): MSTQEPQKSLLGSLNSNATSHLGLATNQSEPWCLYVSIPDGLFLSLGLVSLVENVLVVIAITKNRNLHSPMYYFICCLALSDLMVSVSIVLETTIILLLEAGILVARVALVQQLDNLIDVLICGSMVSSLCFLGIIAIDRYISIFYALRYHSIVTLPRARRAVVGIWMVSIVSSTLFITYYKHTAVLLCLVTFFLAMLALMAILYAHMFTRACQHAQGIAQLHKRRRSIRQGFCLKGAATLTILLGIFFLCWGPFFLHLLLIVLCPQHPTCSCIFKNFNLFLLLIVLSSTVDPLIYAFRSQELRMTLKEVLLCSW
Sequence of Melanocyte-stimulating hormone receptor (Q01727 whole entry): as the sequence (Q01727 whole entry, looked up) above
Sequence of Melanocortin receptor 4 (P56450 whole entry): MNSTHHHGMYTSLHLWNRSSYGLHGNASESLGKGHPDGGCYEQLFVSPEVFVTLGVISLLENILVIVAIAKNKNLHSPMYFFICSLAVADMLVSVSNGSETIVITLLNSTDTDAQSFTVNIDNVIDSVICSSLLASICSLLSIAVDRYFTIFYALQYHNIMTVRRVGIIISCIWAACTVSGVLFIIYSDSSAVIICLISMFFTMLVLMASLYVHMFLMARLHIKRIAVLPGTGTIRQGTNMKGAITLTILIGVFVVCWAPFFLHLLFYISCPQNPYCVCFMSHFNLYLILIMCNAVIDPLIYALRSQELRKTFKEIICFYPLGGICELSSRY
Sequence of Melanocortin receptor 4 (Mus musculus) (P56450 whole entry): as above

Regarding `N=C(N)NCCC[C@@H]1NC(=O)[C@H](Cc2ccccc2)NC(=O)[C@H](Cc2ccccc2)NC(=O)[C@H](CCCNC(=N)N)NC(=O)[C@@H]2CCCN2C(=O)[C@H]2CCCN2C(=O)[C@H](Cc2ccccc2)NC(=O)[C@H](CO)NC1=O`, the Activity in assay [1], in assay [3], in [4] and in assay [5] was below 20% each time. Also, the EC50 (in assay [2]; at Melanocortin receptor 5) was above 100 µM each time. Moreover, the Kb on Melanocortin receptor 4 is 0.001 µM; at Melanocortin receptor 3, 0.0794 µM. Besides, in the assay listed under Mus musculus, the Ratio came out at 79.

With `CCCC[C@@H]1NC(=O)[C@H](C)NC(=O)[C@H](CN)NC(=O)[C@H](Cc2ccccc2)NC(=O)[C@H](Cc2ccccc2)NC(=O)[C@H](CCCNC(=N)N)NC(=O)[C@@H]2CCCN2C(=O)[C@H]2CCCN2C1=O`, the EC50 (as a rule, the concentration at which the effect is half-maximal) in assay [2] was 0.19 µM; on Melanocortin receptor 5, above 100 µM. The Kb is 0.001 µM at Melanocortin receptor 4 and 0.0794 µM at Melanocortin receptor 3. In addition, the Activity in assay [3], in [4] and in [5] was below 20% throughout. Also, the Ratio in the assay filed under Mus musculus was 79.

In the case of `CCCC[C@@H]1NC(=O)[C@H](C)NC(=O)[C@H](CC(N)=O)NC(=O)[C@H](CCc2ccccc2)NC(=O)[C@H](Cc2ccccc2)NC(=O)[C@H](CCCNC(=N)N)NC(=O)[C@@H]2CCCN2C(=O)[C@H]2CCCN2C1=O`, the Activity in [1], in assay [3], in assay [4] and in assay [5] was below 20% each time. The EC50 (in [2]; at Melanocortin receptor 5) was above 100 µM in each case. Also, the results for the Kb on Melanocortin receptor 4 and at Melanocortin receptor 3 were 0.00251 µM and 0.631 µM, respectively. In addition, in the assay filed under Mus musculus, the Ratio worked out at 250.

Turning to `N=C(N)NCCC[C@@H]1NC(=O)[C@@H]2CCCN2C(=O)[C@H]2CCCN2C(=O)[C@H](Cc2ccccc2)NC(=O)[C@H](CO)NC(=O)[C@H](CN)NC(=O)[C@H](CCc2ccccc2)NC(=O)[C@H](Cc2ccccc2)NC1=O`, the Activity in assay [1] is 40%; in assay [3] it was below 20%; in assay [4] it was below 20%; in assay [5], below 20%. Further, the Kb at Melanocortin receptor 4 was 0.000631 µM; on Melanocortin receptor 3, 0.0631 µM. In the assay listed under Mus musculus, the Ratio stood at 120. The EC50 on Melanocortin receptor 5 is above 100 µM.

Take `N=C(N)NCCC[C@@H]1NC(=O)[C@@H]2CCCN2C(=O)[C@H]2CCCN2C(=O)[C@H](Cc2ccccc2)NC(=O)[C@H](CO)NC(=O)[C@H](CC(N)=O)NC(=O)[C@H](CCc2ccccc2)NC(=O)[C@H](Cc2ccccc2)NC1=O`: the Activity in [1] is 40%; in [3], below 20%; in assay [4], below 20%; in assay [5], below 20%. Moreover, the Kb at Melanocortin receptor 4 was 0.00251 µM; at Melanocortin receptor 3, 0.316 µM. The Ratio in the assay filed under Mus musculus turned out to be 130. For the same compound, the EC50 on Melanocortin receptor 5 is above 100 µM.

Turning to `CCCC[C@@H]1NC(=O)[C@H](CO)NC(=O)[C@H](CC(N)=O)NC(=O)[C@H](Cc2ccccc2)NC(=O)[C@H](Cc2ccccc2)NC(=O)[C@H](CCCNC(=N)N)NC(=O)[C@@H]2CCCN2C(=O)[C@H]2CCCN2C1=O` (cyclo(RFFNS[Nle][dP]P)), the half-maximal effective concentration (EC50) in [2] is 2.6 µM. Further, the Kb at Melanocortin receptor 4 was 0.00316 µM; at Melanocortin receptor 3 it was 0.251 µM. Besides, the Activity in assay [6] was 75%; in [3] it was below 20%; in [4] it was -35%; in assay [5], below 20%. Also, the Ratio in the assay listed under Mus musculus stood at 79.

In the case of `CCCC[C@@H]1NC(=O)[C@H](C)NC(=O)[C@H](CCCNC(=N)N)NC(=O)[C@H](Cc2ccccc2)NC(=O)[C@H](Cc2ccccc2)NC(=O)[C@H](CCCNC(=N)N)NC(=O)[C@@H]2CCCN2C(=O)[C@H]2CCCN2C1=O` (cyclo(RFFRA[Nle][dP]P)), the Activity in assay [1], in assay [3], in [4] and in [5] was below 20% throughout. Also, the EC50 (in assay [2]; at Melanocortin receptor 5) was above 100 µM in each case. In addition, the Kb was 0.000794 µM on Melanocortin receptor 4 and 0.0316 µM at Melanocortin receptor 3. In addition, the Ratio in the assay listed under Mus musculus stood at 46.

With `CCCC[C@@H]1NC(=O)[C@H](CO)NC(=O)[C@H](CCCNC(=N)N)NC(=O)[C@H](Cc2ccccc2)NC(=O)[C@H](Cc2ccccc2)NC(=O)[C@H](CCCNC(=N)N)NC(=O)[C@@H]2CCCN2C(=O)[C@H]2CCCN2C1=O` (cyclo(RFFRS[Nle][dP]P)), the Activity in assay [1], in [3], in assay [4] and in assay [5] was below 20% in each case. Besides, the half-maximal effective concentration (EC50) (in [2]; at Melanocortin receptor 5) was above 100 µM each time. Besides, the values for the Kb at Melanocortin receptor 4 and on Melanocortin receptor 3 were 0.000251 µM and 0.0794 µM, respectively. In addition, in the assay filed under Mus musculus, the Ratio turned out to be 320.

As to `CCCC[C@@H]1NC(=O)[C@H](CO)NC(=O)[C@H](CN)NC(=O)[C@H](Cc2ccccc2)NC(=O)[C@H](Cc2ccccc2)NC(=O)[C@H](CCCNC(=N)N)NC(=O)[C@@H]2CCCN2C(=O)[C@H]2CCCN2C1=O` (cyclo(RFF[Dap]S[Nle][dP]P)), the Activity in assay [1], in assay [3], in assay [4] and in assay [5] was below 20% throughout. Further, the EC50 (in assay [2]; at Melanocortin receptor 5) was above 100 µM in each case. Moreover, the Kb was 0.000794 µM on Melanocortin receptor 4 and 0.316 µM on Melanocortin receptor 3. The Ratio in the assay filed under Mus musculus amounted to 430.

In the case of `C[C@@H]1NC(=O)[C@H](CCCNC(=N)N)NC(=O)[C@H](CCc2ccccc2)NC(=O)[C@H](Cc2ccccc2)NC(=O)[C@H](CCCNC(=N)N)NC(=O)[C@@H]2CCCN2C(=O)[C@H]2CCCN2C(=O)[C@H](Cc2ccccc2)NC1=O` (cyclo(RF[hPhe]RAF[dP]P)), the Activity in [1] was 25%; in assay [3], below 20%; in [4] it was below 20%; in assay [5] it was below 20%. Further, the Kb at Melanocortin receptor 4 is 0.00126 µM; on Melanocortin receptor 3, 0.01 µM. Also, the Ratio in the assay listed under Mus musculus was determined as 8. The compound also gave a 50% effective concentration (EC50) at Melanocortin receptor 5 above 100 µM.

For the compound `CCCC[C@@H]1NC(=O)[C@H](C)NC(=O)[C@H](CCCNC(=N)N)NC(=O)[C@H](CCc2ccccc2)NC(=O)[C@H](Cc2ccccc2)NC(=O)[C@H](CCCNC(=N)N)NC(=O)[C@@H]2CCCN2C(=O)[C@H]2CCCN2C1=O` (cyclo(RF[hPhe]RA[Nle][dP]P)), the Activity in assay [1], in assay [3], in assay [4] and in [5] was below 20% in each case. The 50% effective concentration (EC50) (in assay [2]; on Melanocortin receptor 5) was above 100 µM each time. Besides, the Kb on Melanocortin receptor 4 was 0.00158 µM; on Melanocortin receptor 3, 0.0316 µM. In addition, the Ratio in the assay listed under Mus musculus stood at 19.

For `N=C(N)NCCC[C@@H]1NC(=O)[C@H](CCc2ccccc2)NC(=O)[C@H](Cc2ccccc2)NC(=O)[C@H](CCCNC(=N)N)NC(=O)[C@@H]2CCCN2C(=O)[C@H]2CCCN2C(=O)[C@H](Cc2ccccc2)NC(=O)[C@H](CO)NC1=O` (cyclo(RF[hPhe]RSF[dP]P)), the Activity in assay [1] is 30%; in assay [3] it was below 20%; in assay [4], below 20%; in assay [5], below 20%. For the same compound, the Kb at Melanocortin receptor 4 was 0.00158 µM; at Melanocortin receptor 3, 0.02 µM. The Ratio in the assay listed under Mus musculus is 13. On Melanocortin receptor 5, this compound had an EC50 above 100 µM.

`CCCC[C@@H]1NC(=O)[C@H](CO)NC(=O)[C@H](CCCNC(=N)N)NC(=O)[C@H](CCc2ccccc2)NC(=O)[C@H](Cc2ccccc2)NC(=O)[C@H](CCCNC(=N)N)NC(=O)[C@@H]2CCCN2C(=O)[C@H]2CCCN2C1=O` (cyclo(RF[hPhe]RS[Nle][dP]P)): the values for the concentration giving a half-maximal response (EC50) (in assay [2]; at Melanocortin receptor 5) were 0.4 µM and above 100 µM, respectively. Also, the results for the Kb at Melanocortin receptor 4 and on Melanocortin receptor 3 were 0.000316 µM and 0.0126 µM, respectively. Besides, the Activity in assay [3], in assay [4] and in assay [5] was below 20% in each case. In addition, the Ratio in the assay listed under Mus musculus came out at 37.

As for `CCCC[C@@H]1NC(=O)[C@H](C)NC(=O)[C@H](CN)NC(=O)[C@H](CCc2ccccc2)NC(=O)[C@H](Cc2ccccc2)NC(=O)[C@H](CCCNC(=N)N)NC(=O)[C@@H]2CCCN2C(=O)[C@H]2CCCN2C1=O` (cyclo(RF[hPhe][Dap]A[Nle][dP]P)), the Activity in [1], in [3], in assay [4] and in assay [5] was below 20% throughout. Further, the half-maximal effective concentration (EC50) (in assay [2]; at Melanocortin receptor 5) was above 100 µM each time. In addition, the Kb on Melanocortin receptor 4 is 0.000794 µM; on Melanocortin receptor 3 it was 0.2 µM. The Ratio in the assay listed under Mus musculus worked out at 250.
